In publication PMC6265067 (Nature, 2018):

What was measured:
D14 [1] = biological target: T1, D14 (Oryza sativa subsp. japonica, UniProt Q10QA5); assay: AlphaScreen competition of D3-CTH peptide with His-D3 for binding GST-D14; design: species or system O. sativa; conditions: 10 μM GR24 (saturating), dose-dependent, 50 mM MES pH 6.5, 150 mM NaCl, 1 mM DTT, 0.1 mg/ml BSA, mean ± s.d. of biological triplicates
T1 sequence (Q10QA5 52-318): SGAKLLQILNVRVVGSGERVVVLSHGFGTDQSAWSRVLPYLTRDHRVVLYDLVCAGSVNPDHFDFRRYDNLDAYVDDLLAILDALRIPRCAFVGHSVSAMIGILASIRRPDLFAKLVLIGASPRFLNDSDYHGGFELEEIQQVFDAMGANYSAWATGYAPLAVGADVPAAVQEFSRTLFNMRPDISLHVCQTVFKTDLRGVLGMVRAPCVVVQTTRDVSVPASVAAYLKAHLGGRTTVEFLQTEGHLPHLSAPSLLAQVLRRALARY

D53-D2 / D14 = assay: AlphaScreen assay of D53-D2-D14 interaction; type: binding, O. sativa; conditions: DMSO control, mean ± s.d. of biological triplicates
Method in brief: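 AlphaScreen proximity read. The GST-tagged partner sits on glutathione donor beads and the His-tagged partner on anti-6xHis acceptor beads (5 μg/ml each). Uses 100–500 nM D14 or D53 and 1 μM ASK1-D3 in 50 mM MES pH 6.5, 150 mM NaCl, 1 mM DTT, 0.1 mg/ml BSA. Excitation 680 nm, emission 520–620 nm. Peptide reactions carry matched DMSO; DMSO-only serves as control.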

D14 / D53-D2 = assay: GST-pulldown of D14 and D53-D2 in the presence of D3-CTH; type: binding, O. sativa; conditions: in the presence of GR24, repeated thrice
Method in brief: (§1)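 GST-tagged bait (~20–40 μg) and His-tagged or untagged prey (~10–25 μg) were incubated with GST beads for 30 min at 4 °C in 40 mM Tris-HCl pH 7, 100 mM NaCl, 2 mM DTT, 0.01% BSA. GR24 was at 20–100 μM with acetone as control. Beads were washed in 250 mM NaCl buffer with 0.01% Tween 20 and eluted with SDS sample buffer or 5 mM glutathione. Read-out: SDS-PAGE with Ponceau or anti-GST/anti-His Western.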

D14-D3-ASK1 = type: binding, O. sativa (ASK1: A. thaliana); conditions: for complex formation with D14-D3-ASK1: in the presence of GR24 (100–200 μM)
Method in brief: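 Purified proteins (20–50 μM) were preincubated for 1 h at 4 °C with 100–200 μM GR24, or with acetone as control, in 20 mM HEPES pH 7.0, 150 mM NaCl, 2 mM DTT. Samples were run on Superdex-200 Increase 10/300 at 0.5 mL/min. Fractions of 0.5 ml were analysed by SDS-PAGE with Coomassie staining; repeated at least three times.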

AtSMXL7-YFP = assay: SMXL7-YFP level in tobacco epidermal cells; type: cell-based, Arabidopsis thaliana, expressed in Nicotiana benthamiana; conditions: co-expressed with D14-CTH-mCherry; 10 μM GR24, 120 min; n=7 nuclei; p = 4.401×10^−2
D14 / D3 = assay: AlphaScreen assay of GST-D14 / His-D3 interaction in response to GR24; type: binding, O. sativa; conditions: increasing GR24, pH 6.5, mean ± s.d. of biological triplicates
Method in brief: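 GST-D14 is held on glutathione donor beads and His-D3 (ASK1-D3 complex, 1 μM) on anti-6xHis acceptor beads, both at 5 μg/ml. D14 at 100–500 nM. Buffer is 50 mM MES, 150 mM NaCl, 1 mM DTT, 0.1 mg/ml BSA. GR24 is titrated. Signal is read at 520–620 nm after 680 nm excitation, averaged over three experiments.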

D14 [2] = biological target: T1, D14; assay: YLG hydrolysis assay; type: biochemical, O. sativa
Method in brief: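 Recombinant rice D14 (residues 52–318, SUMO tag cleaved) at 1–2 μg, with co-expressed ASK1-D3 complex and D53-D2, plus YLG. Buffer is 50 mM MES pH 6.5, 150 mM NaCl, 1 mM DTT under plate seal. Fluorescence (ex 480/em 520 nm) is read every 10 s over 50–60 min and converted to fluorescein concentration via a standard curve before curve fitting. Repeated at least three times.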

D53 = D53 stability in a reconstituted cell-free system; type: biochemical, O. sativa (extract: Arabidopsis seedlings); conditions: max2–1 seedling extract; 10 μM GR24; 22 °C
D14 [3] = biological target: T1, D14; assay: Pull-down assay with GST-tagged D53-N, D53-D1 or D53-D2 and His-D14; type: binding, O. sativa; conditions: GST-tagged D53 domains, GR24
Method in brief: as §1

D3-CTH peptide: 28 amino acids D3-CTH peptide (28aa, D3_693–720), O. sativa (ENDLMFTEMRAESWLRFEVQLNSRQIDD; UniProt Q5VMP0 693-720, looked up, fragment)
competition with D3 for binding D14 (D14 [1]): able to compete with D3 for binding D14
promotion of D53-D2-D14 interaction (D53-D2 / D14): elicited the same effect in a dose-dependent manner
stimulation of D14 and D53-D2 pulling down each other (D14 / D53-D2): able to stimulate D14 and D53-D2 to pull down each other in the presence of GR24

D3_708–720: 13aa D3 peptide (RFEVQLNSRQIDD; UniProt Q5VMP0 708-720, looked up, fragment)
promotion of D53-D2-D14 interaction (D53-D2 / D14): did not stimulate binding

CCOC(=O)c1ccccc1-c1c2ccc(=O)cc-2oc2cc(OC3C=C(C)C(=O)O3)ccc12 (stereo not shown) [YLG, Yoshimulactone Green, reference compound]
complex assembly among D14, D3-ASK1 and D53-D2 (D14-D3-ASK1; Superdex-200, in the presence of YLG): can induce complex assembly among D14, D3-ASK1, and the D53-D2 domain

CC1=C[C@H](O/C=C2/C(=O)O[C@@H]3c4ccccc4C[C@H]23)OC1=O [GR24]
SMXL7 reduction upon GR24 treatment (AtSMXL7-YFP): 11.8%
D3-D14 interaction (D14 / D3): GR24-dependent D3-D14 interaction

D3_693–707: 15aa D3 peptide (ENDLMFTEMRAESWL; UniProt Q5VMP0 693-707, looked up, fragment)
promotion of D53-D2-D14 interaction (D53-D2 / D14): did not stimulate binding

B1: D53: Full length D53 (O. sativa), expressed as a GST fusion protein (protein)
chain: MPTPVAAARQCLSPAAVPALDAAVASSRRRAHAQTTSLHLISSLLAPPAPPLLRDALARARSAAYSPRVQLKALDLCFAVSLDRLPSVSASSSSSGAADEPPVSNSLMAAIKRSQANQRRNPDTFHFYHQAATAQTPAAVKVELSHLVLAILDDPVVSRVFAEAGFRSGDIKLAILRPAPPMPLLGRLPTRTRPPPLFLCSFAAADDADVPSPAGNLAGAGEENCRRIAEILSRGRNPMLVGVGAASAADDFAAASPYRIIHVDPNTIDRSDLGVAAAMASATSGLIISIGDLKQLVPDEDAEAQEKGRRVVAEVTRVLETHSKVGRVWVMGWSATYETYLAFLSKFPLVDKDWDLQLLPITAVHAAATAGPAAAAAGLMPPATTVAAFSKPAASLMDSFVPFGGFLCDNYEENSLTANSCPQALRCQQCNDKYEQEVATIISASGITAEDHHQGGLPSLLQNGSMMGPNNGFDPVKARDDRMVLNSKILNLRKKWNEYCLRLHQDHQRINRDPYKPFPRYIGVPTDKERSANSSKGSESVGVQKDVIKPCAVSAVHSSSTARPISSPSVTNKRNEDLVLNLQARHSKSDENLQERGMQSQHGTLSNVDNPDDHVSPSSAAPVETDLVLGTPRECSSKGSSSTCSKRVEDSERSVHLVPKKVDDLNLKHPQLSVQPNSCSWSSINVGKTSHSTLHSVASGGFSAFGQWQKRSPLAAQNSDLSNYKLLVERLFKVVGRQEEALSAICESIVRCRSTESRRGPNRNDIWLCFHGSDSMAKKRIAVALAELMHGSKDNLIYLDLNLQDWDDSSFRGKTGIDCIVEQLSKKRQSVLFLDNIDRADCLVQDSLSDAIKSGRFQDMRGKVVDINDSIVVLSRSMIQGSKNGLEEGLSFSEEKILATRGHRLKILVEPGRAITSGCPSGKVVVSPRHFLTKIQASLCSGSISKRKLSISDDQEKLQESPSSSKRLHRTSSVPFDLNLPVDEDEPLDADDDSSSHENSYGNTEKSIDALLHSVDGSINFKPFDFDKLADDMLQEFSNILRKNLGSECMLEIDVGAMEQILAAAWKSEEDRKPVPTWLEQVFARSLDELKLKRKHVSSSTLRLVACEDTVPAVKGDGLGVLLPPRIILDC
modifications: left off: GST, end not stated, kept
complex formation with D14-D3-ASK1 (D14-D3-ASK1; Superdex-200): can form a stable complex with D14-D3-ASK1 in the presence of GR24
effect on D14 inhibited by D3 C-terminal peptide (D14 [2]; D14 + D3-CTH, initial reaction and slow linear phase): robustly blocked the inhibition of the enzymatic activity of D14 by the D3 C-terminal peptide

B2: C-terminally truncated D3 mutant protein: D3ΔCTH (O. sativa, residues 1–693) co-expressed with ASK1 (protein, UniProt Q5VMP0 1-693, looked up, fragment)
chain: MAEEEEVEEGRSSSSAILDLPEPLLLHILSFLTDVRSRHRAALACGRMRAAERATRSELSLRGDPRSPGFLFLSHAFRFPALEHLDLSLVSPWGHPLLSSVPPCGGGGGGAPSASSSSGMNVYHPEAISEQNAFIAARLAGCFPAVTSLAVYCRDPTTLANLTPHWQASLRRVKLVRWHQRPPTLPDGADLEPLLETCAALRELDLSEFYCWTEDVVRALTTHPSATAALTHLDLGLAAATDGFKSSELGPIAASCPNLRKLVAPCLFNPRFSDCVGDDALLSLATSCPRLTVLRLSEPFEAAANIQREEAAITVAGLVAFFAALPALEDFTMDLQHNVLEAAPAMEALARRCPRIKFLTLGSFQGLCKASWLHLDGVAVCGGLESLYMKNCQDLTDASLAAIGRGCRRLAKFGIHGCDLVTSAGIRRLAFTLRPTLKEVTVLHCRLLHTAECLTALSPIRDRIESLEINCVWNTTEQPCSVANGTTTECDPEDDELGEVYESAAKKCRYMEFDDLGSWEMLRSLSLWFSAGQLLSPLISAGLDSCPVLEEISIKVEGDCRTCPRPAPRTIFGLSDLAGFPVLAKMKLDLSEAVGYALTAPTGQMDLSLWERFYLHGIESLQTLYELDYWPPQDKDVHHRSLTLPAVGLIQRCVGLRKLFIHGTTHEHFMTFFLSIPNLRDMQLREDYYPAPE
modifications: co-expressed with ASK1
ternary complex with D14 and D53-D2 (D14-D3-ASK1; sizing column, D14-GR24, D53-D2): could neither form a ternary complex with D14 and D53-D2 on a sizing column
restoration of D53-degrading activity of max2–1 extracts (D53): nor restore the D53 degradation activity of the max2–1 extracts

B3: D53 D2 domain: D53 D2 domain (D53-D2, 718–1,131) (protein)
chain: NSDLSNYKLLVERLFKVVGRQEEALSAICESIVRCRSTESRRGPNRNDIWLCFHGSDSMAKKRIAVALAELMHGSKDNLIYLDLNLQDWDDSSFRGKTGIDCIVEQLSKKRQSVLFLDNIDRADCLVQDSLSDAIKSGRFQDMRGKVVDINDSIVVLSRSMIQGSKNGLEEGLSFSEEKILATRGHRLKILVEPGRAITSGCPSGKVVVSPRHFLTKIQASLCSGSISKRKLSISDDQEKLQESPSSSKRLHRTSSVPFDLNLPVDEDEPLDADDDSSSHENSYGNTEKSIDALLHSVDGSINFKPFDFDKLADDMLQEFSNILRKNLGSECMLEIDVGAMEQILAAAWKSEEDRKPVPTWLEQVFARSLDELKLKRKHVSSSTLRLVACEDTVPAVKGDGLGVLLPPRIILDC
modifications: left off: GST, end not stated, kept
complex formation with D14-D3-ASK1 (D14-D3-ASK1; Superdex-200): can form a stable complex with D14-D3-ASK1 in the presence of GR24
requirement for stable association with D14 (D14-D3-ASK1; Superdex-200, ± ASK1-D3, GR24): stably associated with D14 only in the presence of D3 and GR24
effect on D3-ASK1-arrested D14 kinetics (D14 [2]; D14 + ASK1-D3, D53-D2 at two concentrations): little change in the enzymatic kinetics
binding D14 (D14 [3]): solely responsible for binding D14 in a GR24-dependent manner
